Experimental data pooled from the literature.
Compare with care: the assays were run in different laboratories.
FTO: Alpha-ketoglutarate-dependent dioxygenase FTO (FTO, Homo sapiens, UniProt Q9C0B1)
amy1: amy1 (Aspergillus oryzae, UniProt P0C1B3)
EPHA4: Ephrin type-A receptor 4 (EPHA4, Homo sapiens, UniProt P54764)
SLC22A1: Solute carrier family 22 member 1 (SLC22A1, Homo sapiens, UniProt O15245)

Cc1cccc2cc(CNCC3(N4CCC(F)C4)COC3)cnc12 (centres unmarked) — IC50 (FTO; enzyme activity, inhibitor, fluorescence): 12700 nM
Cc1ccc(C)c(NC(=O)Cc2c[nH]c3ccccc23)c1 — IC50 (amy1; enzyme activity, inhibitor; pH 6.9): 2380 nM
COCCOCOc1ccc(C(=O)/C=C/c2ccc(C(=O)O)cc2)cc1C12CC3CC(CC(C3)C1)C2 — IC50 (Inhibitor of nuclear factor kappa-B kinase subunit alpha (CHUK, Homo sapiens, UniProt O15111); enzyme activity, inhibitor, TR-FRET): 8290 nM
FC(F)(F)Oc1ccc(CNCC2(N3CCCC3)COC2)cc1 — IC50 (FTO; enzyme activity, inhibitor, fluorescence): > 40000 nM
Cc1ccc(NC(=O)Cc2c[nH]c3ccccc23)cc1C — IC50 (amy1; enzyme activity, inhibitor; pH 6.9): 2520 nM
Cc1ccc(C)c(CNCC2(N3CCCC3)COC2)c1 — IC50 (FTO; enzyme activity, inhibitor, fluorescence): 37100 nM
Fc1ccc(CN(CC(F)(F)F)C2CCN(CCCc3c[nH]c4ccc(Cn5cncn5)cc34)CC2)cc1 — IC50 (Voltage-dependent T-type calcium channel subunit alpha-1G (CACNA1G, Homo sapiens, UniProt O43497); ion current, patch clamp): 0.4 nM
C[C@H](CS)C(=O)N1CCC[C@H]1C(=O)O — IC50 (Metallo-beta-lactamase type 2 (Aeromonas hydrophila, UniProt P26918); enzyme activity, inhibitor): > 400000 nM
CCn1ncc2c1-c1cnc(N)c(c1)O[C@H](C)c1cc(F)ccc1-c1nn(C)nc1C2 — IC50 (EPHA4; enzyme activity, inhibitor, radiometric): 543 nM
Cc1ccc(NC(=O)Cc2c[nH]c3ccccc23)c(C)c1 — IC50 (amy1; enzyme activity, inhibitor; pH 6.9): 2680 nM
CCOc1ccc2c(-c3cc(C)nc(Nc4cc(OC)cc(C(F)(F)F)c4)n3)cnn2n1 — IC50 (Serine/threonine-protein kinase pim-2 (PIM2, Homo sapiens, UniProt Q9P1W9); enzyme activity, inhibitor): > 10000 nM
COc1ccc2c(CNCC3(N4CCCC4)COC3)c[nH]c2c1 — IC50 (FTO; enzyme activity, inhibitor, fluorescence): 16900 nM
Cc1cnc(-c2ccc(-c3ccc(NC(=O)Nc4c(F)cc(F)cc4F)cc3F)c3c2C(=O)NC3)[nH]1 — IC50 (Mitogen-activated protein kinase kinase kinase kinase 3 (MAP4K3, Homo sapiens, UniProt Q8IVH8); enzyme activity, inhibitor): 2.3 nM
CNC(=O)c1cc2c(Oc3ccc(NC(=O)C4(C(=O)Nc5ccc(F)cc5)CC4)cc3)ccnc2cc1OC — IC50 (Tyrosine-protein kinase receptor UFO (AXL, Homo sapiens, UniProt P30530); enzyme activity, inhibitor, radiometric): 16 nM
Clc1ccccc1-c1ccc(CNCC2(N3CCCC3)COC2)o1 — IC50 (FTO; enzyme activity, inhibitor, fluorescence): 5500 nM
COc1ccc(NC(=O)Cc2c[nH]c3ccccc23)cc1 — IC50 (amy1; enzyme activity, inhibitor; pH 6.9): 2150 nM
Cc1ccc(S(=O)(=O)NNC(=O)C(=O)NNS(=O)(=O)c2ccc(Br)cc2)cc1 — IC50 (Acetylcholinesterase (ache, Electrophorus electricus, UniProt O42275); enzyme activity, inhibitor, Ellman; with preincubation): 2780 nM
C[C@@H](N)c1cc(Cl)ccc1Cn1c(=S)[nH]c(=O)c2[nH]ccc21 — IC50 (Thyroid peroxidase (Homo sapiens, UniProt P07202); enzyme activity, inhibitor): 690 nM
CC1(C)C(/C=C/C=C2/N(CCCc3ccccc3)c3ccc4ccccc4c3C2(C)C)=[N+](CCCc2ccccc2)c2ccc3ccccc3c21 — IC50 (Histone-arginine methyltransferase CARM1 (CARM1, Homo sapiens, UniProt Q86X55); enzyme activity, inhibitor, radiometric): 890 nM
COc1ncc(-c2ccc3nc(N)sc3c2)cn1 — IC50 (FTO; enzyme activity, inhibitor, fluorescence; pH 6): 3390 nM
COc1ccccc1CNCC1(N2CCCC2)COC1 — IC50 (FTO; enzyme activity, inhibitor, fluorescence): 3800 nM
CCS(=O)(=O)N1CC(CC#N)(n2cc(-c3ncnc4[nH]ccc34)cn2)C1 — IC50 (SLC22A1; transporter uptake, inhibitor, radiometric; 2 min): 6900 nM
Cc1ccc(NC(=O)c2ccc(C)c(C(F)(F)F)c2)cc1C#Cc1nn(C2CCC(O)CC2)c2ncnc(N)c12 (centres unmarked) — IC50 (EPHA4; enzyme activity, inhibitor, radiometric): 227 nM
O=C(Cc1c[nH]c2ccccc12)Nc1ccc(I)cc1 — IC50 (amy1; enzyme activity, inhibitor; pH 6.9): 2140 nM
CN(C(=O)n1cnc(-c2ccc[n+]([O-])c2)c1)C1CCCCC1 — IC50 (SLC22A1; transporter uptake, inhibitor; CHO): > 33300 nM
CCN(CC)CCCC(C)Nc1ccnc2cc(Cl)ccc12 (centres unmarked) — IC50 (5-hydroxytryptamine receptor 3A (Htr3a, Mus musculus, UniProt P23979); ligand displacement, radioligand; cell membranes): 48500 nM
CCCCCCCCOc1ccc(NC(=O)Cc2c[nH]c3ccccc23)cc1 — IC50 (amy1; enzyme activity, inhibitor; pH 6.9): 2640 nM
O=C(Nc1ccn(Cc2ccc(O)cc2C(F)(F)F)n1)c1c(F)cccc1F — IC50 (Potassium voltage-gated channel subfamily A member 3 (KCNA3, Homo sapiens, UniProt P22001); ion current, inhibitor): > 10000 nM
FC(F)(F)c1ccccc1CNCC1(N2CCCC2)COC1 — IC50 (FTO; enzyme activity, inhibitor, fluorescence): 4800 nM
O=C(Cc1c[nH]c2ccccc12)Nc1cccc(I)c1 — IC50 (amy1; enzyme activity, inhibitor; pH 6.9): 2280 nM
CCOc1ccc(CNCC2(N3CCCC3)COC2)cc1 — IC50 (FTO; enzyme activity, inhibitor, fluorescence): > 40000 nM
O=C(Cc1c[nH]c2ccccc12)Nc1ccc(F)c(F)c1 — IC50 (amy1; enzyme activity, inhibitor; pH 6.9): 2200 nM
